Laboratory results taken from ChEMBL document CHEMBL4627246, “Pyroglutamide-Based P2X7 Receptor Antagonists Targeting Inflammatory Bowel Disease” (J Med Chem, 2020).
Calls of active or inactive are those of the source. No cut-off for these calls is given here.

Experiments:
[1] = biological target: T1, P2X purinoceptor 7 (Homo sapiens) (UniProt Q99572); experiment: Antagonist activity at P2X7R in human THP1 cells assessed as inhibition of LPS and BzATP-induced ROS production at 10^-6mol/L pretreated with compound followed by LPS/BzATP addition and measured after 4 hrs by kinetic chemiluminescence based fluorometric analysis; type: cell-based; details: THP-1
T1 sequence (whole entry): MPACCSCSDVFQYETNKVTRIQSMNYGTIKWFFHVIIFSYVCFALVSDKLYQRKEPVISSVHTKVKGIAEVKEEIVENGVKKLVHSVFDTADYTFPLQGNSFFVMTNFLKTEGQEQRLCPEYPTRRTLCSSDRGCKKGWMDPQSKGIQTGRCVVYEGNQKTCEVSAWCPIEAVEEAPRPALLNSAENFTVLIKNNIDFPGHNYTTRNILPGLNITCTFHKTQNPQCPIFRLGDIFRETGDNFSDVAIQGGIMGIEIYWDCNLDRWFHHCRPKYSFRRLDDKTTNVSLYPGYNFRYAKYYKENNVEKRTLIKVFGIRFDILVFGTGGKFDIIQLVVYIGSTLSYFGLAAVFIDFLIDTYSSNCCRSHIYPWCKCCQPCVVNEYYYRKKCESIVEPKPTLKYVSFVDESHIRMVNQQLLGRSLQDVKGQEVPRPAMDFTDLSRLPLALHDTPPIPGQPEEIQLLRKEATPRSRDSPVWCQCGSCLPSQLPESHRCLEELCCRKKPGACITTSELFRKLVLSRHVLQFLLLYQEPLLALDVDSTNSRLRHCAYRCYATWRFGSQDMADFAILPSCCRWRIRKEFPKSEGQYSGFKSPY
Outline: (§1)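 Differentiated THP-1 macrophages (10^5 cells, RPMI 1640 + 10% FBS) pretreated with antagonist at 10^-6 mol/L before LPS (10 μmol/L) and BzATP (70 μmol/L), 37 °C, 5% CO2; ROS detected as luminol (50 μM)/horseradish peroxidase (50 μg/mL) chemiluminescence on a fluorometer; H2O2 without cells as positive control.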

[2] = biological target: T1, P2X purinoceptor 7 (Homo sapiens); experiment: Antagonist activity at P2X7R in human THP1 cells assessed as inhibition of LPS and BzATP-induced cell death at 10^-6 mol/L pretreated with compound followed by LPS/BzATP addition and measured after 6 hrs by sytox green dye based flow cytometry; details: THP-1
[3] = Drug metabolism in human liver microsomes assessed as metabolite N-[(2,4-dichlorophenyl)methyl]-5-oxo-pyrrolidine-2-carboxamide formation at 0.2 mg/ml incubated for 60 mins by UPLC-MS/MS analysis; type: ADME, Microsome; details: 1 h
Outline: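 Human liver microsomes (2 mg protein/mL) pre-activated with alamethicin in 0.1 M Tris-HCl/10 mM MgCl₂ pH 7.4, added to dried residue of 0.2 mg/mL compound solution; cofactors UDPGA 5 mM, NADPH 1.3 mM, G6P 3.3 mM, G6PD 0.5 U/mL. 37 °C, 60 min; stopped with methanol plus internal standards. Supernatant analysed by online-extraction UPLC on C18 with Q-TOF MS, ESI+.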

Mus musculus [4] = experiment: Antiinflammatory activity against DSS-induced colitis C57BL/6J mouse model assessed as reduction in diarrhea at 2.5 mg/kg, ip administered daily and measured for 15 days; type: functional, organism-based
Outline: (§2)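 DSS colitis in WT mice: 3.8% DSS in drinking water days 1–5, then tap water for 10 days; compound 2.5 mg/kg given i.p. daily in 10% DMSO/PBS; cohorts of 10 mice per group, placebo as comparator; weight loss and clinical disease score tracked; colon sections at day 14 stained with H&E and histologically scored; data as mean ± SEM.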

Mus musculus [5] = experiment: Antiinflammatory activity against DSS-induced colitis C57BL/6J mouse model assessed as areas of normal colonic mucosa with straight and larger crypts on muscularis mucosa at 2.5 mg/kg, ip administered daily and measured after day 14 by hematoxylin and eosin staining based microscopic analysis; type: functional, organism-based; outline: as §2
[6] = biological target: T1, P2X purinoceptor 7 (Homo sapiens); experiment: Antagonist activity at P2X7R in human THP1 cells assessed as inhibition of LPS and BzATP-induced IL-1beta expression by measuring increase in proIL-1beta expression in cell supernatant extract at 10^-6 mol/L pretreated with compound followed by LPS/BzATP addition and measured after 6 hrs by Western blot analysis; type: cell-based; details: THP-1
Mus musculus [7] = experiment: Antiinflammatory activity against DSS-induced colitis C57BL/6J mouse model assessed as decrease in inflammation level in colon at 2.5 mg/kg, ip administered daily and measured after day 14 by hematoxylin and eosin staining based microscopic analysis; type: functional; details: 336 h; outline: as §2
[8] = biological target: T1, P2X purinoceptor 7 (Homo sapiens); experiment: Antagonist activity at P2X7R in human THP1 cells assessed as inhibition of LPS and BzATP-induced mature form of IL-1beta expression in cells supernatant at 10^-6 mol/L pretreated with compound followed by LPS/BzATP addition and measured after 2 to 6 hrs by Western blot analysis; type: cell-based; details: THP-1
[9] = biological target: T1, P2X purinoceptor 7 (Homo sapiens); experiment: Antagonist activity at P2X7R in human THP1 cells assessed as inhibition of LPS and BzATP-induced ROS production at 10^-6mol/L pretreated with compound followed by LPS/BzATP addition and measured after 6 hrs by kinetic chemiluminescence based fluorometric analysis; type: cell-based; details: THP-1; outline: as §1
Mus musculus [10] = experiment: Antiinflammatory activity against DSS-induced colitis C57BL/6J mouse model assessed as reduction in DAI score at 2.5 mg/kg, ip administered daily and measured for 15 days; type: functional; details: 360 h; outline: as §2
Mus musculus [11] = experiment: Antiinflammatory activity against DSS-induced colitis C57BL/6J mouse model assessed as body weight loss at 2.5 mg/kg, ip administered daily and measured for 15 days relative to placebo-treated control; type: functional; outline: as §2
[12] = biological target: T1, P2X purinoceptor 7 (Homo sapiens); experiment: Antagonist activity at P2X7R in human THP1 cells assessed as inhibition of LPS and BzATP-induced cell death at 10^-6 mol/L pretreated with compound followed by LPS/BzATP addition and measured after 4 hrs by sytox green dye based flow cytometry; details: THP-1
Mus musculus [13] = experiment: Antiinflammatory activity against DSS-induced colitis C57BL/6J mouse model assessed as reduction in rectal bleeding at 2.5 mg/kg, ip administered daily and measured for 15 days; type: functional, organism-based; outline: as §2
[14] = biological target: T1, P2X purinoceptor 7 (Homo sapiens); experiment: Antagonist activity at P2X7R in human THP1 cells assessed as inhibition of LPS and BzATP-induced mature form of IL-1beta expression in whole cell extract at 10^-6 mol/L pretreated with compound followed by LPS/BzATP addition and measured after 2 to 6 hrs by Western blot analysis; type: cell-based; details: THP-1

Row | SMILES | inhibition [1] | inhibition [2] | Drug metabolism [3] | Activity (Mus musculus [4]) | Activity (Mus musculus [5]) | inhibition [6] | inhibition in vivo at 2.5 mg/kg (Mus musculus [7]) [%] | inhibition [8] | inhibition [9] | inhibition in vivo at 2.5 mg/kg (Mus musculus [10]) [%] | Activity (Mus musculus [11]) [%] | inhibition [12] | Activity (Mus musculus [13]) | inhibition [14]
1 | O=C(NCc1ccc(Cl)cc1Cl)[C@@H]1CCC(=O)N1c1cccs1 | Active | inactive | Metabolite_Detected | Active | Active | Active | 42 to 50 | Active | inactive | 31 | 50 | Active | Active | Active
2 | O=C(NCc1ccc(Cl)cc1Cl)[C@@H]1CCC(=O)N1c1ccsc1 | Active | inactive | – | – | – | Active | – | Active | inactive | – | – | Active | – | Active
